EBNA-1 inhibitor: blocks EBNA-1 binding to DNA; EBNA-1 DNA binding, fluorescence polarization; inhibition, % at 14.8 µM; hit rate 0.34% among 300,000; in the data active = inhibition above about 28%
PP5 primary: PP5 (human) phosphatase inhibition. hit rate 0.18% among 320,000. inhibition, % at 6.7 µM. AID 1987. purified PP5c, OMFP substrate fluorescence;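 active = inhibition above the campaign's mean inhibition across all tested compounds plus 3 SD, cut at about 9.5% in these data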;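 note: 0% = DMSO only and 100% = 100 µM cantharidin control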
ZTA counter: ZTA (EBV) inhibition in EBNA-1 counter-screen; P03206; ZTA-DNA binding, fluorescence polarization; inhibition, % at 11 µM; hit rate 0.15% among 320,000; AID 2234; in the data active = inhibition above about 33%
Target sequence (P03206 whole entry, looked up): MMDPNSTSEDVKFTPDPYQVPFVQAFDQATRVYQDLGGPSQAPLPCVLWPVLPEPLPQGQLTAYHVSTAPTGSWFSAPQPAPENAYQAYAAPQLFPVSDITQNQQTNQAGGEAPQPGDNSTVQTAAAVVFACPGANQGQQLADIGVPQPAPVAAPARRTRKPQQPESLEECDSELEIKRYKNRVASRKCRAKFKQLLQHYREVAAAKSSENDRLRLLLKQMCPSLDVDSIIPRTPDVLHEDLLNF
core dimer inh: blocks dimerization of HCV core protein | TR-FRET GST/Flag-core106 dimerization, 1536-well | inhibition, % at 5 µM | hit rate 0.33% among 300,000;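 active = inhibition above the mean of all tested compounds plus 3 SD, set per screening campaign, cut at about 45% in these data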
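test system = GST/Flag-tagged HCV core106 proteins | probe or stimulus = Eu donor and XL665 acceptor anti-tag antibodies | times = compound-protein-antibody incubation 4 h at 22.5 °C | signal = TR-FRET, excitation 340 nm, emission 617 and 671 nm | measure = percent inhibition of core106 dimerization signal | controls = wells lacking GST-core106 and wells with excess unlabelled core106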
PP1 inh: blocks human PP1-alpha phosphatase, a PP5 counter-screen | inhibition, % at 6.7 µM | hit rate 0.9% among 320,000 | P62136 | purified PP1alpha, OMFP fluorescence;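 active = inhibition above the mean inhibition of all tested compounds plus 3 SD, computed separately for each screening campaign, cut at about 15% in these data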
* marks the source's active call; other numbers are inactive results; / = no result shown; ! = not confirmed by another sample. A selection: hits, their analogues and other compounds. The true share with any hit is near 1.7%.

SMILES	EBNA-1 inhibitor	PP5 primary	ZTA counter	core dimer inh	PP1 inh
O=C(CSc1ccc(-c2ccco2)nn1)c1cccc([N+](=O)[O-])c1	10	-1	-9	65*	3
CC1CCCCN1S(=O)(=O)c1ccc(C(=O)Nc2nnc(-c3ccco3)o2)cc1 (stereo not given)	-4	3	12	3	14
CN(Cc1ccccc1)C(=O)c1nc2ccccn2c1CN1CCC(N2CCOCC2)CC1	-12	4	-1	-1	1
O=[N+]([O-])CC(=Nc1ccc(Cl)cc1)N/N=C\c1oc(O)c2ccccc12	3	3	-7	61*	6
N=C1SC(c2ccccc2)C(=O)N1c1ncc(Cc2ccccc2Cl)s1 (stereo not given)	1	-1	14	15	16*
O=C(Cn1c(=O)c(=O)n(Cc2ccccc2)c2ccc(Cl)cc21)Nc1cccc(F)c1	9	0	3	21	-2
Cc1nnc(N2C(=O)C(O)=C(C(=O)c3ccco3)C2c2ccc(F)cc2)s1 (stereo not given)	1	2	-13	0	1
O=C(NCc1ccccc1Br)c1ccco1	-6	3	6	-4	-5
Cc1cc([N+](=O)[O-])cc2c1NC(c1ccccn1)C1CC=CC21 (stereo not given)	2	-1	6	49*	1
Cc1cc2cc(C(c3nnnn3Cc3ccco3)N3CCc4ccccc4C3)c(=O)[nH]c2cc1C (stereo not given)	-7	3	-3	25	15*
Cc1cc(SCC(=O)c2cccc([N+](=O)[O-])c2)nc(=O)[nH]1	-7	1	-19	71*	4
O=C(Nc1ccccc1C(=O)Nc1ccccc1)c1ccccc1F	1	2	6	0	2
CC(C)(C)c1nnc(NC(=O)COc2ccc3c(c2)OCO3)s1	-7	1	-7	1	-3
CCOC(=O)c1csc(NC(=O)c2cc3ccccc3o2)n1	-6	-1	0	-7	1
COc1ccc(NC(=O)COC(=O)c2ccccc2SCC(=O)N2CCCC2)cc1	8	0	-10	0	-2
COC(=O)c1ccc(C2C(C(=O)c3cc4ccccc4o3)=C(O)C(=O)N2c2cc(C)on2)cc1 (stereo not given)	-4	-4	11	33	27*
O=C(CCS(=O)(=O)c1cccc2nonc12)NCc1ccc(Cl)cc1	-8	0	-3	-4	-1
Nc1ccc(NC(=O)c2ccc(C(=O)Nc3ccc(N)cc3)cc2)cc1	-2	1	-10	30	16*
COC(=O)c1c(NC(=O)COC(=O)[C@@H](NS(=O)(=O)c2cccc(Cl)c2)C(C)C)sc2c1CCC2	-11	1	12	8	15*
CCOC(=O)Cc1csc(-n2sc3ccccc3c2=O)n1	-4	0	-6	59*	-1
Cc1ccc(C)c(OCc2cc(C(=O)N3CC[C@@H]4CCCC[C@H]4C3)no2)c1	4	1	5	2	0
C[C@@H]1Cc2c(O)c(O)cc(O)c2C(=O)O1	-2	5	7	-5	0
O=[N+]([O-])c1cccc(P(=O)(O)c2cccc([N+](=O)[O-])c2)c1	0	2	13	0	-3
O=C(c1ccc(OCCN2CCCCC2)cc1)c1c(-c2ccc(O)cc2)sc2cc(O)ccc12	-5	3	-15	-32	16*!
O=C(CN1CCN(Cc2ccc(Cl)cc2)CC1)N/N=C/c1c[nH]c2ccccc12	-9	0	10	2	-1
SMILES	EBNA-1 inhibitor	PP5 primary	ZTA counter	core dimer inh	PP1 inh
S=C(Nc1ccc(N2CCOCC2)cc1)Nc1ccc2nc(-c3ccco3)c(-c3ccco3)nc2c1	-8	5	-17	83*	10
CC(=O)Nc1ccc(NC(=O)COc2ccc(-c3ccc(C#N)cc3)cc2)cc1	-2	-2	12	10	17*
O=C(O)CCn1cc(C2CC(c3ccccc3)=NN2c2ccccc2)c(-c2ccccc2)n1 (stereo not given)	-3	6	3	22	15*
COc1cc(C(=O)NS(=O)(=O)c2ccccc2C)ccc1Cc1cn(C)c2ccc(NC(=O)OC3CCCC3)cc12	9	2	9	-132	24*
C=CCN1C(=O)C(CC(=O)O)SC1=Nc1ccc(C)cc1 (stereo not given)	4	-3	-3	0	-4
N#CC(C#N)=c1ccc2c(c1)NC1(CCCCC1)N=2	38*	5	40*	-8	3
COC(=O)c1ccc(C2/C(=C(\O)c3ccc4c(c3)OCCO4)C(=O)C(=O)N2c2nnc(C)s2)cc1 (stereo not given)	-1	-2	12	-3	-1
CCC(C)[C@H](N)c1nnc(SCc2cccc(F)c2)o1 (stereo not given in full)	7	-1	-1	3	-1
CCN(CC)C(=O)CSc1nc(-c2cccs2)cc(-c2cccs2)c1C#N	5	0	-13	11	16*
CCC(Oc1ccccc1)C(=O)NCCOC (stereo not given)	-1	-1	10	-2	0
CCc1cc2c(SCC(=O)N(C)C3CCS(=O)(=O)C3)ncnc2s1 (stereo not given)	2	-3	2	3	-5
Cn1c2ccccc2c(=O)c2ccc(C#CC3(O)CCCCC3)cc21	-4	-2	7	4	4
COc1ccc(OC)c(NC(=O)C2CCCN(S(C)(=O)=O)C2)c1 (stereo not given)	1	0	6	6	-2
COc1ccc(NC(=O)CN(C)C(=O)c2cc3c(s2)CCC3)cc1	0	-1	9	70*	6
CCNC(=O)COC(=O)/C=C/c1cccc(F)c1	2	-1	-10	-4	0
Cc1ccc(Cn2c(N)c(S(=O)(=O)c3cccs3)c3nc4ccccc4nc32)cc1	27	2	8	27	-2
CCOC(=O)c1ccccc1NC(=O)c1ccc2nccnc2c1	5	1	3	54*	-3
Cc1cc(NC(=O)c2ccc(N3CCCC3)c([N+](=O)[O-])c2)no1	-8	5	-8	49*	1
Cc1cc(Br)c2nc3c(c(C(=O)O)c2c1)CCCCC3	-2	-1	-4	72*	6
CCCNC(=S)N1CC2(C)CN(C(=O)C(=O)OCC)CC(C)(C1)C2=O	6	0	-9	-15	0
O=C(COC(=O)C1CCCCC1C(=O)N1CCc2ccccc21)NCc1ccco1 (stereo not given)	-6	-1	-10	83*	8
CSc1nc(SCC(=O)NCc2ccco2)c2c3c(sc2n1)CN(C)CC3	3	0	3	48*	5
Cc1cccc(NC(=O)C2C3CCC4C(CCC32)C4(Cl)Cl)c1 (stereo not given)	2	4	-7	8	3
Cc1ccc(NC(=S)NNc2ccc([N+](=O)[O-])cc2S(=O)(=O)Nc2ccccc2C(=O)O)cc1C	-7	10	15	11	17*
COc1ccc(CN(CC2CCC(C(=O)O)CC2)C(=S)Nc2ccc(C)c(Cl)c2)cc1 (stereo not given)	-4	0	7	10	3
N#CC1=C(N)Oc2c(ccc3ccccc23)C1c1ccsc1 (stereo not given)	-21	-6	15	71*	-9
NC(=O)[C@H]1CC2(CC(c3cccc(NC(=O)CC(c4ccccc4)c4ccccc4)c3)=NO2)CN1C(=O)C(c1ccccc1)c1ccccc1 (stereo not given in full)	4	3	-5	42	17*
